# Laboratory results taken from ChEMBL document CHEMBL3526077, “Prediction of human metabolism of FK3453 by aldehyde oxidase using chimeric mice transplanted with human or rat hepatocytes” (Drug Metab Dispos, 2012).
# How the values were obtained:
# [1] = Drug excretion in urine of chimeric mouse transplanted with rat hepatocytes at 3 mg/kg, iv as single dose; assay type: ADME, organism-based, Hepatocyte; design: dose 3 mg/kg, route intravenous; details: read-out: Drug excretion
# In short: (§1)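 After a 3 mg/kg i.v. dose, pooled urine and feces were collected from metabolic cages over 0–24 hr (n=3). Samples were homogenized in 10 volumes of water, mixed with acetonitrile and analysed by UPLC (UV 254 nm) and LC/MS/MS. Excretion expressed as % of dose.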
# [2] = Cmax in rat at 3.2 mg/kg, po; assay type: ADME, organism-based; design: dose 3.2 mg/kg, route oral; details: in vivo
# [3] = Drug excretion in urine of chimeric mouse transplanted with human hepatocytes at 3 mg/kg, iv as single dose; assay type: ADME, organism-based, Hepatocyte; design: dose 3 mg/kg, route intravenous; details: read-out: Drug excretion; in short: as §1
# [4] = AUC in rat at 3.2 mg/kg, po; assay type: ADME, organism-based; design: dose 3.2 mg/kg, route oral; details: plasma
# [5] = Clearance in rat at 3.2 mg/kg, po; assay type: ADME, organism-based; design: dose 3.2 mg/kg, route oral; details: in vivo
# [6] = target: T1, aldehyde oxidase (Homo sapiens, UniProt Q06278); assay: Activity of aldehyde oxidase in hepatocytes isolated from chimeric mouse transplanted with human hepatocytes assessed as enzyme-mediated drug metabolism measured as compound remaining at 10 uM after 2 hrs by LC/MS/MS analysis; assay type: ADME, cell-based, Hepatocyte; details: read-out: Stability
# T1 sequence (Q06278 whole entry): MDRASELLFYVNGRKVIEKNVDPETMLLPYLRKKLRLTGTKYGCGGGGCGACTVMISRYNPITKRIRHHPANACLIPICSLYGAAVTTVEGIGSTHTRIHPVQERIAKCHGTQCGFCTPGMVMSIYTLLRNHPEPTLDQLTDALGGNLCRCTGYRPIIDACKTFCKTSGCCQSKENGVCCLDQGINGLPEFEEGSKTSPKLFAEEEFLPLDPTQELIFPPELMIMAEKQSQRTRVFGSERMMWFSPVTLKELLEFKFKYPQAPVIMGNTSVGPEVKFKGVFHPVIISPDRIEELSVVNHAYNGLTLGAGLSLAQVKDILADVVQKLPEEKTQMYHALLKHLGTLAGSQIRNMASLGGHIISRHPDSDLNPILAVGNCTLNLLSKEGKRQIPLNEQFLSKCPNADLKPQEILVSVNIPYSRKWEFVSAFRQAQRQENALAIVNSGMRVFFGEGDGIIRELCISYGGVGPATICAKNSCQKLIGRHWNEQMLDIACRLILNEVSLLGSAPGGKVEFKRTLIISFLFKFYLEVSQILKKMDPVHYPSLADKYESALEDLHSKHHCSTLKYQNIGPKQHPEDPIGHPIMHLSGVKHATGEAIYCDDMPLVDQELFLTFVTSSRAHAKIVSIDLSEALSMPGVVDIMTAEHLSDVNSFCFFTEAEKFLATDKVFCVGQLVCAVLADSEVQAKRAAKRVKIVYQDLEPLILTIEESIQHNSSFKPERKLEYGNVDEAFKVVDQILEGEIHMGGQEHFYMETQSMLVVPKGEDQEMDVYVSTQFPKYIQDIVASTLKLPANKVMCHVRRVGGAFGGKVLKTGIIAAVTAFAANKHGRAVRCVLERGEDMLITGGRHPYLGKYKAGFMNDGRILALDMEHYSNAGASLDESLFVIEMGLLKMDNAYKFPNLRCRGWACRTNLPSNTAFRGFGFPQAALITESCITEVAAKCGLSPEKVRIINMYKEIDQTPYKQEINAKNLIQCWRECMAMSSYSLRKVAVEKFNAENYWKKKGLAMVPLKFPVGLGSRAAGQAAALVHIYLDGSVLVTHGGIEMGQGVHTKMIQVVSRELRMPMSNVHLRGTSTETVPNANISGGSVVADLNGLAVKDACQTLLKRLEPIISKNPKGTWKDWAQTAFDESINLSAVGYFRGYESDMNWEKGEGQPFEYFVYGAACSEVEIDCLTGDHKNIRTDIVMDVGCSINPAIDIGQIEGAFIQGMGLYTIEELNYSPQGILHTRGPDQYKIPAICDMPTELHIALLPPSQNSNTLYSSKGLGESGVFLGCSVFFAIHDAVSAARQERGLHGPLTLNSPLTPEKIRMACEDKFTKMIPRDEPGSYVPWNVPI
# In short: (§2)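 Fresh hepatocytes from h-PXB mice (mouse cells removed with 66Z rat IgG and anti-rat IgG magnetic beads) or r-PXB mice, 1×10^6 cells/mL in serum-free Krebs-Henseleit buffer. Incubated with 10 μM compound (0.5% acetonitrile) at 37°C under 5% CO₂/95% O₂ with shaking, sampled 0–2 hr. Quenched with acetonitrile, analysed by LC/MS/MS, n=3. CLint derived from first-order depletion rate constant.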
# [7] = Retention time of the compound by UV/mass spectrometry; assay type: physicochemical
# In short: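 Retention time on Acquity BEH C18 column (1.7 µm, 2.1×100 mm). Mobile phase 5 mM ammonium formate with 5% acetonitrile against acetonitrile, at 0.2 mL/min. Gradient: 100:0 to 2.5 min, linear to 65:35 by 25 min, 10:90 to 27 min. Detection by UV at 254 nm and MS.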
# [8] = Intrinsic clearance in hepatocytes isolated from chimeric mouse transplanted with rat hepatocytes assessed as per million cells at 10 uM after 2 hrs by LC/MS/MS analysis; assay type: ADME, cell-based, Hepatocyte; details: read-out: CLH; in short: as §2
# [9] = test system: Mus musculus; assay: Drug metabolism in plasma of chimeric mouse transplanted with rat hepatocytes at 3 mg/kg, iv as single dose; assay type: ADME, organism-based, Hepatocyte; design: dose 3 mg/kg, route intravenous
# In short: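 Pooled plasma from h-PXB or r-PXB mice after a 3 mg/kg i.v. dose was mixed with an equal volume of acetonitrile and centrifuged. Metabolites were profiled by C18 UPLC with ammonium formate/acetonitrile gradient, UV 254 nm, and Orbitrap MS/MS. Scored as detected or not detected.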
# [10] = Cmax in human at 10 mg, po; assay type: ADME, organism-based; design: dose 10 mg, route oral; details: in vivo
# [11] = Half life in rat at 3 mg/kg, iv; assay type: ADME, organism-based; design: dose 3 mg/kg, route intravenous; details: in vivo
# [12] = Clearance in human at 10 mg, po; assay type: ADME, organism-based; details: in vivo
# [13] = AUC in chimeric mouse transplanted with rat hepatocytes at 3 mg/kg, po; assay type: ADME, organism-based, Hepatocyte; design: dose 3 mg/kg, route oral
# In short: (§3)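 Single 3 mg/kg oral dose of compound in 50% PEG400 with equimolar HCl in saline to h-PXB or r-PXB mice (n=3~4). Orbital-vein blood (heparinized) taken over 0–6 hr; plasma stored at -30°C and assayed by LC/MS/MS. Non-compartmental analysis: Cmax from observed values, AUC by trapezoidal rule extrapolated to infinity, CLoral = Dose/AUCpo.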
# [14] = target: T2, aldehyde oxidase (Rattus norvegicus, UniProt Q9Z0U5); assay: Activity of aldehyde oxidase in hepatocytes isolated from chimeric mouse transplanted with rat hepatocytes assessed as enzyme-mediated drug metabolism measured as compound remaining at 10 uM after 2 hrs by LC/MS/MS analysis; assay type: ADME, cell-based, Hepatocyte; details: read-out: Stability; in short: as §2
# T2 sequence (Q9Z0U5 whole entry): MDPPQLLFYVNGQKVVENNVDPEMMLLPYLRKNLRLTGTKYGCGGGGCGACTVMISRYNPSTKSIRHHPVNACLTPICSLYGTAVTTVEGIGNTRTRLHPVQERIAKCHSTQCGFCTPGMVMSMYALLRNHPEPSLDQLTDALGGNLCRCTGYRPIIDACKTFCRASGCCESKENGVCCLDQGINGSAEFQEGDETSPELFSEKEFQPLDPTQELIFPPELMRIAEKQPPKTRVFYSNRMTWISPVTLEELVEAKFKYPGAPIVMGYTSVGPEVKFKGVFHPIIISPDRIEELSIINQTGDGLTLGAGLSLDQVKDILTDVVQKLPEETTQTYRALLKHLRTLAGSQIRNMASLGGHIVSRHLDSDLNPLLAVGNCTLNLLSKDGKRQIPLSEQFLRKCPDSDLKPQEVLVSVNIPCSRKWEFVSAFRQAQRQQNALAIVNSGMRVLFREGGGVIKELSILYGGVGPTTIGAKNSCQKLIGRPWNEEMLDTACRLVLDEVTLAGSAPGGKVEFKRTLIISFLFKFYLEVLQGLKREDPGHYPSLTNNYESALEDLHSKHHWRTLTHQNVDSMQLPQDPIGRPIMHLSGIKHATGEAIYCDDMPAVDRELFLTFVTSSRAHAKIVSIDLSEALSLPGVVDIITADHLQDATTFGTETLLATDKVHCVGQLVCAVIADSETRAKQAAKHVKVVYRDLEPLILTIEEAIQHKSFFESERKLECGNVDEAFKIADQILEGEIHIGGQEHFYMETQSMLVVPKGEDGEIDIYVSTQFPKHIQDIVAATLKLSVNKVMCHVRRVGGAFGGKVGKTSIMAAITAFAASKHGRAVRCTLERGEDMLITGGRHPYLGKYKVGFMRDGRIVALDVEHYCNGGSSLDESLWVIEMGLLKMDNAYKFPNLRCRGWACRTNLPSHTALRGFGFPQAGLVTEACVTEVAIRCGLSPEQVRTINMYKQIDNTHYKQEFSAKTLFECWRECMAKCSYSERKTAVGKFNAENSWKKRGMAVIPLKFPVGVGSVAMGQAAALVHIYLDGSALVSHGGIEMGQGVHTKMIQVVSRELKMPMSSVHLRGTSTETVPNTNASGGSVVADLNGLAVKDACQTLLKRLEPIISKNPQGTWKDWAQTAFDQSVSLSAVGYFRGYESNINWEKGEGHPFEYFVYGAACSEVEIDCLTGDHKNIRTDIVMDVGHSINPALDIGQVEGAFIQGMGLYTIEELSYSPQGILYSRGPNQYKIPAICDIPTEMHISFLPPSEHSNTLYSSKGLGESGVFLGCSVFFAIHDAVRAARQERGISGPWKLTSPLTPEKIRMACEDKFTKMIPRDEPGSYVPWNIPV
# [15] = Cmax in chimeric mouse transplanted with rat hepatocytes at 3 mg/kg, po; assay type: ADME, organism-based, Hepatocyte; design: dose 3 mg/kg, route oral; in short: as §3
# [16] = Clearance in chimeric mouse transplanted with rat hepatocytes at 3 mg/kg, po; assay type: ADME, organism-based, Hepatocyte; design: dose 3 mg/kg, route oral; in short: as §3
# [17] = Intrinsic clearance in hepatocytes isolated from chimeric mouse transplanted with human hepatocytes assessed as per million cells at 10 uM after 2 hrs by LC/MS/MS analysis; assay type: ADME, cell-based, Hepatocyte; details: read-out: CLH; in short: as §2
# [18] = Oral bioavailability in chimeric mouse transplanted with human hepatocytes at 3 mg/kg; assay type: ADME, organism-based, Hepatocyte
smiles,measurement,setting,value
CC(C)n1nc(-c2cnc(N)nc2-c2ccccc2)ccc1=O,dose excreted,[1],0.1%
same,Cmax,[2],544 ng/mL
same,dose excreted,[3],0.1%
same,AUC,[4],1790 ng·h/mL
same,CL/F,[5],29.8 mL/min/kg
same,"remaining at 2 h, 10 µM",[6],27.5%
same,Retention_time,[7],20 min
same,hepatocyte CLint at 10 µM,[8],5 µL/min/1e6 cells
same,Drug metabolism,[9],metabolite_detected
same,Cmax,[10],1.5 ng/mL
same,half-life,[11],24 min
same,CL/F,[12],1090 mL/min/kg
same,AUC,[13],811 ng·h/mL
same,"remaining at 2 h, 10 µM",[14],58.4%
same,Cmax,[15],856 ng/mL
same,CL/F,[16],61.6 mL/min/kg
same,hepatocyte CLint at 10 µM,[17],10 µL/min/1e6 cells
same,bioavailability,[18],29.4%
